Data as given in ChEMBL document CHEMBL1122648 (J Med Chem, 1984).

Assays:
[1] = target: T1, Dihydrofolate reductase (Bos taurus, UniProt P00376); test: In vitro ability to inhibit the Dihydrofolate reductase extracted from beef liver.
T1 sequence (P00376 whole entry): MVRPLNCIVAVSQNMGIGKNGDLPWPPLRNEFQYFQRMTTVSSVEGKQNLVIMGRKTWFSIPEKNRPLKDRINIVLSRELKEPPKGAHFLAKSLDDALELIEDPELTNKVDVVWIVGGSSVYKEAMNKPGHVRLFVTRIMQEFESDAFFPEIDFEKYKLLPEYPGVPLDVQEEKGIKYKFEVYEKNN

[2] = system: CCRF-CEM; test: In vitro cytotoxicity by its growth inhibitory activity against human leukemic lymphoblasts (CEM cells).; format: functional, cell-based
Method in brief: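 Human leukemic lymphoblasts (CEM) counted after 48 h of drug exposure. Compounds dissolved in Me2SO (1 mg/mL), diluted 10-fold in Me2SO, then added to growth medium (final Me2SO 0.1%). Triplicate tubes per dose, averaged; IC50 reported.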

[3] = Compound was evaluated for its inhibitory effect on deoxyuridine ([3H]dUrd) incorporation into DNA of CEM/MTX cells in culture at conc. 10e-6; format: functional, Homo sapiens; parameters: scale not given: the % may be the effect or the level left
Method in brief: (§1)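 Log-phase CEM or CEM/MTX (transport-defective) cells, 2×10^5 per tube in serum-free EBSS, exposed to 10^-7–10^-4 M compound for 1 h at 37 °C under 5% CO2. Then pulsed 0.5 h with [3H]dThd or [3H]dUrd, washed in cold EBSS and lysed in SDS with tRNA carrier. DNA precipitated with cold 0.5 N HClO4; acid-insoluble counts given as % of untreated controls.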

[4] = Compound was evaluated for its inhibitory effect on deoxyuridine ([3H]dUrd) incorporation into DNA of CEM/MTX cells in culture at conc. 10e-5; format: functional, Homo sapiens; parameters: scale not given: the % may be the effect or the level left; method in brief: as §1
[5] = Compound was evaluated for its inhibitory effect on deoxyuridine ([3H]dUrd) incorporation into DNA of CEM cells in culture at conc. 10e-4; format: functional, Homo sapiens, CCRF-CEM; parameters: scale not given: the % may be the effect or the level left; method in brief: as §1
[6] = Compound was evaluated for its inhibitory effect on deoxyuridine ([3H]-dUrd) incorporation into DNA of CEM cells in at conc. 10e-6; format: functional, Homo sapiens, CCRF-CEM; parameters: scale not given: the % may be the effect or the level left; method in brief: as §1
[7] = Compound was evaluated for its inhibitory effect on thymidine ([3H]dThd) incorporation into DNA of CEM/MTX cells in culture at conc. 10e-4; format: functional, Homo sapiens; parameters: scale not given: the % may be the effect or the level left; method in brief: as §1
[8] = Compound was evaluated for its inhibitory effect on thymidine [3H]-dThd) incorporation into DNA of CEM/MTX cells in culture at conc. 10e-6; format: functional, Homo sapiens; parameters: scale not given: the % may be the effect or the level left; method in brief: as §1
[9] = Compound was evaluated for its inhibitory effect on deoxyuridine ([3H]dUrd) incorporation into DNA of CEM cells in culture at conc. 10e-5; format: functional, Homo sapiens, CCRF-CEM; parameters: scale not given: the % may be the effect or the level left; method in brief: as §1
[10] = Compound was evaluated for its inhibitory effect on deoxyuridine ([3H]dUrd ) incorporation into DNA of CEM/MTX cells in culture at conc. 10e-7; format: functional, Homo sapiens; parameters: scale not given: the % may be the effect or the level left; method in brief: as §1
[11] = Compound was evaluated for its inhibitory effect on thymidine ([3H]-dThd) incorporation into DNA of CEM/MTX cells in at conc. 10e-7.; format: functional, Homo sapiens; parameters: scale not given: the % may be the effect or the level left; method in brief: as §1
[12] = Compound was evaluated for its inhibitory effect on thymidine ([3H]dThd) incorporation into DNA of CEM cells in culture at conc. 10e-5; format: functional, Homo sapiens, CCRF-CEM; parameters: scale not given: the % may be the effect or the level left; method in brief: as §1
[13] = Compound was evaluated for its inhibitory effect on deoxyuridine ([3H]dUrd ) incorporation into DNA of CEM cells in culture at conc. 10e-7; format: functional, Homo sapiens, CCRF-CEM; parameters: scale not given: the % may be the effect or the level left; method in brief: as §1
[14] = Compound was evaluated for its inhibitory effect on thymidine ([3H]dThd) incorporation into DNA of CEM cells in culture at conc. 10e-6; format: functional, Homo sapiens, CCRF-CEM; parameters: scale not given: the % may be the effect or the level left; method in brief: as §1
[15] = Compound was evaluated for its inhibitory effect on thymidine ([3H]-dThd) incorporation into DNA of CEM cells in culture at conc. 10e-4; format: functional, Homo sapiens, CCRF-CEM; parameters: scale not given: the % may be the effect or the level left; method in brief: as §1
[16] = Compound was evaluated for its inhibitory effect on thymidine [3H]dThd) incorporation into DNA of CEM/MTX cells in culture at conc. 10e-5; format: functional, Homo sapiens; parameters: scale not given: the % may be the effect or the level left; method in brief: as §1
[17] = Compound was evaluated for its inhibitory effect on deoxyuridine ([3H]dUrd) incorporation into DNA of CEM/MTX cells in culture at conc. 10e-4; format: functional, Homo sapiens; parameters: scale not given: the % may be the effect or the level left; method in brief: as §1
[18] = Compound was evaluated for its inhibitory effect on thymidine ([3H]dThd) incorporation into DNA of CEM cells in at conc. 10e-7; format: functional, Homo sapiens, CCRF-CEM; parameters: scale not given: the % may be the effect or the level left; method in brief: as §1

IC50 [1] | Compound | IC50 [2] | other results
5.4 nM | CCCCCCCCOC(=O)CCC(NC(=O)c1ccc(N(C)Cc2cnc3nc(N)nc(N)c3n2)cc1)C(=O)O (stereo not drawn) | 920 nM | 
5.4 nM | CCCCOC(=O)CCC(NC(=O)c1ccc(N(C)Cc2cnc3nc(N)nc(N)c3n2)cc1)C(=O)O (stereo not drawn) | 780 nM | 
1200 nM | CCCCCCCCCCCCCCCCOC(=O)C(CCC(=O)O)NC(=O)c1ccc(N(C)Cc2cnc3nc(N)nc(N)c3n2)cc1 (stereo not drawn) | 250 nM | 
56 nM | CCCCOC(=O)C(CCC(=O)O)NC(=O)c1ccc(N(C)Cc2cnc3nc(N)nc(N)c3n2)cc1 (stereo not drawn) | 2000 nM | 
440 nM | CCCCCCCCCCCCOC(=O)C(CCC(=O)O)NC(=O)c1ccc(N(C)Cc2cnc3nc(N)nc(N)c3n2)cc1 (stereo not drawn) | 2100 nM | 
360 nM | CCCCCCCCOC(=O)C(CCC(=O)O)NC(=O)c1ccc(N(C)Cc2cnc3nc(N)nc(N)c3n2)cc1 (stereo not drawn) | 3000 nM | 
34 nM | CCCCCCCCCCCCOC(=O)CCC(NC(=O)c1ccc(N(C)Cc2cnc3nc(N)nc(N)c3n2)cc1)C(=O)O (stereo not drawn) | 370 nM | 
37 nM | CCCCCCCCCCCCCCCCOC(=O)CCC(NC(=O)c1ccc(N(C)Cc2cnc3nc(N)nc(N)c3n2)cc1)C(=O)O (stereo not drawn) | 110 nM | Control [3]: 103%; Control [4]: 55%; Control [5]: 7%; Control [6]: 64%; Control [7]: 8%; Control [8]: 108%; Control [9]: 14%; Control [10]: 95%; Control [11]: 81%; Control [12]: 25%; Control [13]: 117%; Control [14]: 67%; Control [15]: 17%; Control [16]: 15%; Control [17]: 2%; Control [18]: 92%
 | CN(Cc1cnc2nc(N)nc(N)c2n1)c1ccc(C(=O)N[C@@H](CCC(=O)O)C(=O)O)cc1 [METHOTREXATE] | 25 nM | 
